Experimental data reported in ChEMBL document CHEMBL2331415, “Tubulin inhibitors from an endophytic fungus isolated from Cedrus deodara” (2013).
Activity calls are given as the source filed them. The rule behind the calls is not given here.

How the values were obtained:
[1] = tested on: PC-3; assay: Cytotoxicity against human PC3 cells at 1 uM after 48 hrs by sulforhodamine B assay; assay type: functional
Method in brief: (§1)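 Cells kept in RPMI-1640 with 10% FCS and 1% penicillin-G at 37 °C under 5% CO2. Seeded at 8000–14 000 cells/100 μL and exposed for 48 h. Fixed with ice-cold TCA for 1 h at 4 °C, then water-washed and stained with 0.4% SRB for 0.5 h at room temperature. Unbound dye removed with 1% acetic acid; bound dye dissolved in 10 mM Tris (pH 10.05) and read at 540 nm.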

[2] = tested on: THP-1; assay: Cytotoxicity against human THP1 cells at 50 uM after 48 hrs by sulforhodamine B assay; assay type: functional; method in brief: as §1
[3] = biological target: T1, Tubulin (Homo sapiens) (UniProt P68371+Q9H4B7+P0DPH7+P68366+Q13509+Q71U36+P04350+Q3ZCM7+P07437+P68363+Q9BQE3+Q6PEY2+Q13885+Q9BVA1+Q9BUF5); assay: Inhibition of tubulin in human THP1 cells assessed as disruption and loss of microtubule organization at 50 uM after 48 hrs by immunofluorescence microscopic analysis; assay type: cell-based; conditions: THP-1
Method in brief: (§2)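 THP-1 seeded at 1 × 10^5 cells/well on coverslips and allowed to adhere for 24 h before treatment. Fixed in 4% paraformaldehyde for 10 min, permeabilized with 0.5% Triton-X for 5 min and blocked with 10% goat serum. Probed with anti-α-tubulin (1:100, 1 h) then Alexa Fluor 488 secondary (1:500, 1 h), counterstained with DAPI 1 μg/mL and imaged by confocal microscopy. Three separate experiments.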

[4] = tested on: A549; assay: Cytotoxicity against human A549 cells at 50 uM after 48 hrs by sulforhodamine B assay; assay type: functional; method in brief: as §1
[5] = tested on: HL-60; assay: Induction of apoptosis in human HL60 cells assessed as condensation, smoothening of the cell surface, blebbing of plasma membrane at 30 uM after 30 hrs by scanning electron microscopy; assay type: functional, cell-based
[6] = tested on: SK-HEP1; assay: Cytotoxicity against human SKHEP1 cells at 50 uM after 48 hrs by sulforhodamine B assay; assay type: functional; method in brief: as §1
[7] = tested on: HL-60; assay: Induction of apoptosis in human HL60 cells assessed as condensation and fragmentation of nuclei at 50 uM after 30 hrs by DAPI staining based inverted fluorescence microscopy; assay type: functional, cell-based
Method in brief: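 HL-60 seeded at 2 × 10^5 cells/mL in medium with 10% FCS and treated for 30 h at 37 °C, added from DMSO stock; controls got DMSO vehicle only. Air-dried smears fixed in methanol at −20 °C for 20 min, stained with DAPI 1 μg/mL in PBS for 20 min at room temperature in the dark, mounted in glycerol–PBS (1:1) and viewed by inverted fluorescence microscopy (40×).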

[8] = tested on: PC-3; assay: Cytotoxicity against human PC3 cells at 50 uM after 48 hrs by sulforhodamine B assay; assay type: functional; method in brief: as §1
[9] = tested on: HL-60; assay: Induction of apoptosis in human HL60 cells assessed as condensation, smoothening of the cell surface, blebbing of plasma membrane and formation of apoptotic bodies at 50 uM after 30 hrs by scanning electron microscopy; assay type: functional, cell-based
[10] = tested on: HCT-116; assay: Cytotoxicity against human HCT116 cells at 50 uM after 48 hrs by sulforhodamine B assay; assay type: functional; method in brief: as §1
[11] = tested on: THP-1; assay: Cytotoxicity against human THP1 cells at 20 uM after 48 hrs by sulforhodamine B assay; assay type: functional
Method in brief: (§3)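 Cells grown in RPMI-1640 with 10% FCS and 1% penicillin-G at 37 °C, 5% CO2. Seeded at 8000–14 000 cells/100 μL and exposed for 48 h. Fixed with ice-cold TCA for 1 h at 4 °C, stained with 0.4% SRB for 0.5 h at room temperature, washed with 1% acetic acid, bound dye solubilised in 10 mM Tris pH 10.05, read at 540 nm.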

[12] = tested on: A549; assay: Cytotoxicity against human A549 cells at 20 uM after 48 hrs by sulforhodamine B assay; assay type: functional; method in brief: as §3
[13] = tested on: HCT-116; assay: Cytotoxicity against human HCT116 cells at 20 uM after 48 hrs by sulforhodamine B assay; assay type: functional; method in brief: as §3
[14] = tested on: A549; assay: Cytotoxicity against human A549 cells at 1 uM after 48 hrs by sulforhodamine B assay; assay type: functional; method in brief: as §1
[15] = tested on: HCT-116; assay: Cytotoxicity against human HCT116 cells at 1 uM after 48 hrs by sulforhodamine B assay; assay type: functional; method in brief: as §1
[16] = tested on: THP-1; assay: Cytotoxicity against human THP1 cells at 1 uM after 48 hrs by sulforhodamine B assay; assay type: functional; method in brief: as §1
[17] = biological target: T1, Tubulin (Homo sapiens); assay: Stabilization of tubulin polymerization in human THP1 cells at 1 uM after 24 hrs by immunofluorescence microscopic analysis; assay type: cell-based; conditions: THP-1; method in brief: as §2

Question: Which Activity [1] does the source give for CO[C@@]12[C@H](COC(N)=O)C3=C(C(=O)C(C)=C(N)C3=O)N1C[C@@H]1N[C@@H]12 [MITOMYCIN] here?
Answer: 59%

Question: Which results are given for CC1=C[C@H](O)[C@@H]2O[C@@H]2C1=O?
Answer: Activity [2]: 50%; microtubule disruption [3]: Active; Activity [4]: 98%; Activity [5]: Active; Activity [6]: 100%; Activity [7]: Active; Activity [8]: 22%; Activity [9]: Active; Activity [10]: 56%

Question: Which results are given for C[C@H]1C[C@H]2CC[C@H](O)C(O)=C2C(=O)O1?
Answer: Activity [2]: 40%; microtubule disruption [3]: Active; Activity [4]: 35%; Activity [5]: Active; Activity [6]: 3%; Activity [7]: Active; Activity [8]: 34%; Activity [9]: Active; Activity [10]: 35%

Question: Which results are given for C[C@@H]1C[C@H]2CC(=O)C[C@H](C2)O1?
Answer: Activity [2]: 0%; microtubule disruption [3]: Active; Activity [4]: 71%; Activity [5]: Active; Activity [6]: 26%; Activity [7]: Active; Activity [8]: 23%; Activity [9]: Active; Activity [10]: 59%

Question: How did the Activity [11] turn out when O=c1[nH]cc(F)c(=O)[nH]1 [FLUOROURACIL] was run?
Answer: 84%

Question: What about the Activity [12] of the same compound?
Answer: 22%

Question: And the Activity [13]?
Answer: 55%

Question: How did the Activity [14] turn out when CC(=O)O[C@H]1C(=O)[C@@]2(C)[C@H]([C@H](OC(=O)c3ccccc3)[C@]3(O)C[C@H](OC(=O)[C@H](O)[C@@H](NC(=O)c4ccccc4)c4ccccc4)C(C)=C1C3(C)C)[C@]1(OC(C)=O)CO[C@@H]1C[C@@H]2O [PACLITAXEL] was run?
Answer: 82%

Question: What about the Activity [15] of the same compound?
Answer: 72%

Question: And the Activity [16]?
Answer: 71%

Question: What about the Activity [17] of the same compound?
Answer: Active

Question: How did the Activity [2] turn out when C[C@H]1C[C@H]2CCCC(O)=C2C(=O)O1 was run?
Answer: 54%

Question: And the microtubule disruption [3]?
Answer: Active

Question: What about the Activity [4] of the same compound?
Answer: 15%

Question: What about the Activity [5] of the same compound?
Answer: Active

Question: What about the Activity [6] of the same compound?
Answer: 23%

Question: What about the Activity [7] of the same compound?
Answer: Active

Question: What about the Activity [8] of the same compound?
Answer: 23%

Question: And the Activity [9]?
Answer: Active

Question: What about the Activity [10] of the same compound?
Answer: 44%
